{"data": "Experimental data collected from several papers", "SIGMAR1": "Sigma non-opioid intracellular receptor 1 (SIGMAR1, Homo sapiens, UniProt Q99720)", "PFF0160c": "Dihydroorotate dehydrogenase (quinone), mitochondrial (PFF0160c, Plasmodium falciparum, UniProt Q08210)", "PFF0160c E182D": "Dihydroorotate dehydrogenase (quinone), mitochondrial (PFF0160c, Plasmodium falciparum, UniProt Q08210, E182D)", "Nectin-4": "Nectin-4 (Homo sapiens, UniProt Q96NY8)"}
{"Compound": "CC(C)NC[C@@H](O)COc1cccc2ccccc12", "target": "SIGMAR1", "assay": "ligand displacement, radioligand", "measurement": "Ki", "value": "344 nM"}
{"Compound": "COc1nc(NCC(C)C)nc(Oc2ccc(=O)n(Cc3ccccc3)n2)n1", "target": "PFF0160c", "assay": "enzyme activity, inhibitor, absorbance", "measurement": "IC50", "value": "124 nM"}
{"Compound": "CN(C)CC[C@@H](c1ccc(Cl)cc1)c1ccccn1", "target": "SIGMAR1", "assay": "ligand displacement, radioligand", "measurement": "Ki", "value": "1990 nM"}
{"Compound": "CSc1nc2nc(C)c(Cc3cccc(C(F)(F)F)c3)c(C)n2n1", "target": "PFF0160c E182D", "assay": "enzyme activity, inhibitor, absorbance", "measurement": "IC50", "value": "> 10000 nM"}
{"Compound": "CCCC[C@@H]1NC(=O)[C@H](Cc2ccc(O)cc2)NC(=O)[C@@H]2CCCN2C(=O)[C@H](CC(=O)O)NC(=O)[C@H](C)NC(=O)[C@H](Cc2ccccc2)NC(=O)[C@@H]2CSCCC(=O)N3CN(CN(C3)C(=O)CCSC[C@@H](C(=O)N[C@@H](C)C(N)=O)NC1=O)C(=O)CCSC[C@H](NC(C)=O)C(=O)N[C@@H](CC(C)(C)C)C(=O)N1CCC[C@H]1C(=O)N[C@@H](CCC(=O)O)C(=O)N[C@H](CCCCNC(=O)CCc1cn(CCOCCOCCOCCOCCOCCC(=O)N[C@H]3CSCCC(=O)N4CN5CN(C4)C(=O)CCSC[C@H](NC(=O)[C@@H](CCC(=O)O)NC(=O)[C@H](Cc4cccc6ccccc46)NC(=O)[C@@H]4CCCN4C3=O)C(=O)N[C@@H](CC(C)C)C(=O)N[C@@H](CCCCNC(=N)N)C(=O)N[C@@H](CC(=O)O)C(=O)N[C@@H](Cc3c[nH]c4ccccc34)C(=O)N[C@@H](CO)C(=O)N[C@@H]([C@@H](C)O)C(=O)N3CCC[C@H]3C(=O)N3C[C@H](O)C[C@H]3C(=O)N[C@@H](Cc3c[nH]c4ccccc34)C(=O)N[C@H](C(N)=O)CSCCC5=O)nn1)C(=O)N1CCC[C@H]1C(=O)N[C@@H](Cc1ccc(O)cc1)C(=O)N2", "target": "Nectin-4", "assay": "binding, SPR", "measurement": "Kd", "value": "4.2 nM"}
{"Compound": "Cc1cc2c(s1)Nc1ccccc1N=C2N1CCN(C)CC1", "target": "SIGMAR1", "assay": "ligand displacement, radioligand", "measurement": "Ki", "value": "> 10000 nM"}
{"Compound": "O=C1C(c2ccccc2)=C(Nc2ccc([N+](=O)[O-])cc2)c2ccccc21", "target": "PFF0160c", "assay": "enzyme activity, inhibitor, absorbance", "measurement": "IC50", "value": "2150 nM"}
{"Compound": "CCCC[C@@H]1NC(=O)[C@H](Cc2ccc(O)cc2)NC(=O)[C@@H]2CCCN2C(=O)[C@H](CC(=O)O)NC(=O)[C@H](C)NC(=O)[C@H](Cc2ccccc2)NC(=O)[C@@H]2CSCCC(=O)N3CN(CN(C3)C(=O)CCSCCC(=O)N[C@@H](CC(C)(C)C)C(=O)N3CCC[C@H]3C(=O)N[C@@H](CCC(=O)O)C(=O)N[C@H](CCCCNC(=O)CCc3cn(CCOCCOCCOCCOCCOCCC(=O)N[C@H]4CSCCC(=O)N5CN6CN(C5)C(=O)CCSC[C@H](NC(=O)[C@@H](CC(=O)O)NC(=O)[C@H](Cc5cccc7ccccc57)NC(=O)[C@@H]5CCCN5C4=O)C(=O)N[C@@H](CCSC)C(=O)N[C@@H](CCCCNC(=N)N)C(=O)N[C@@H](CC(=O)O)C(=O)N[C@@H](Cc4c[nH]c5ccccc45)C(=O)N[C@@H](CO)C(=O)N[C@@H]([C@@H](C)O)C(=O)N4CCC[C@H]4C(=O)N4C[C@H](O)C[C@H]4C(=O)N[C@@H](Cc4c[nH]c5ccccc45)C(=O)N[C@H](C(N)=O)CSCCC6=O)nn3)C(=O)N3CCC[C@H]3C(=O)N[C@@H](Cc3ccc(O)cc3)C(=O)N2)C(=O)CCSCCNC1=O", "target": "Nectin-4", "assay": "binding, SPR", "measurement": "Kd", "value": "1 nM"}
{"Compound": "Cc1cc(F)ccc1NS(=O)(=O)c1ccc(-c2ccoc2)s1", "target": "PFF0160c E182D", "assay": "enzyme activity, inhibitor, absorbance", "measurement": "IC50", "value": "> 10000 nM"}
{"Compound": "CCCC[C@@H]1NC(=O)[C@H](Cc2ccc(O)cc2)NC(=O)[C@@H]2CCCN2C(=O)[C@H](CC(=O)O)NC(=O)[C@H](C)NC(=O)[C@H](Cc2ccccc2)NC(=O)[C@@H]2CSCCC(=O)N3CN(CN(C3)C(=O)CCSCCC(=O)N[C@@H](CC(C)(C)C)C(=O)N3CCC[C@H]3C(=O)N[C@@H](CCC(=O)O)C(=O)N[C@H](CCCCNC(=O)CCc3cn(CCOCCOCCOCCN(CCOCCOCCOCCC(=O)N[C@H]4CSCCC(=O)N5CN6CN(C5)C(=O)CCSC[C@H](NC(=O)[C@@H](CC(=O)O)NC(=O)[C@H](Cc5cccc7ccccc57)NC(=O)[C@@H]5CCCN5C4=O)C(=O)N[C@@H](CCSC)C(=O)N[C@@H](CCCCNC(=N)N)C(=O)N[C@@H](CC(=O)O)C(=O)N[C@@H](Cc4c[nH]c5ccccc45)C(=O)N[C@@H](CO)C(=O)N[C@@H]([C@@H](C)O)C(=O)N4CCC[C@H]4C(=O)N4C[C@H](O)C[C@H]4C(=O)N[C@@H](Cc4c[nH]c5ccccc45)C(=O)N[C@H](C(N)=O)CSCCC6=O)CCOCCOCCOCCn4cc(CCC(=O)NCCCC[C@H]5NC(=O)[C@H](CCC(=O)O)NC(=O)[C@@H]6CCCN6C(=O)[C@H](CC(C)(C)C)NC(=O)CCSCCC(=O)N6CN7CN(C6)C(=O)CCSC[C@H](NC(=O)[C@H](Cc6ccc(O)cc6)NC(=O)[C@@H]6CCCN6C5=O)C(=O)N[C@@H](Cc5ccccc5)C(=O)N[C@@H](C)C(=O)N[C@@H](CC(=O)O)C(=O)N5CCC[C@H]5C(=O)N[C@@H](Cc5ccc(O)cc5)C(=O)N[C@@H](CCCC)C(=O)NCCSCCC7=O)nn4)nn3)C(=O)N3CCC[C@H]3C(=O)N[C@@H](Cc3ccc(O)cc3)C(=O)N2)C(=O)CCSCCNC1=O", "target": "Nectin-4", "assay": "binding, SPR", "measurement": "Kd", "value": "4 nM"}
{"Compound": "Cc1c2ccncc2c(C)c2c1[nH]c1ccccc12", "target": "SIGMAR1", "assay": "ligand displacement, radioligand", "measurement": "Ki", "value": "> 10000 nM"}
{"Compound": "CCCC[C@@H]1NC(=O)[C@H](Cc2ccc(O)cc2)NC(=O)[C@@H]2CCCN2C(=O)[C@H](CC(=O)O)NC(=O)[C@H](C)NC(=O)[C@H](Cc2ccccc2)NC(=O)[C@@H]2CSCCC(=O)N3CN(CN(C3)C(=O)CCSC[C@H](NC(C)=O)C(=O)N[C@@H](CC(C)(C)C)C(=O)N[C@@H](CCC(=O)O)C(=O)N[C@@H](CCC(=O)O)C(=O)N[C@H](CCCCNC(=O)CCc3cn(CCOCCOCCOCCN(CCOCCOCCOCCC(=O)N[C@H]4CSCCC(=O)N5CN6CN(C5)C(=O)CCSC[C@H](NC(=O)[C@@H](CC(=O)O)NC(=O)[C@H](Cc5cccc7ccccc57)NC(=O)[C@@H]5CCCN5C4=O)C(=O)N[C@@H](CCSC)C(=O)N[C@@H](CCCCNC(=N)N)C(=O)N[C@@H](CC(=O)O)C(=O)N[C@@H](Cc4c[nH]c5ccccc45)C(=O)N[C@@H](CO)C(=O)N[C@@H]([C@@H](C)O)C(=O)N4CCC[C@H]4C(=O)N4C[C@H](O)C[C@H]4C(=O)N[C@@H](Cc4c[nH]c5ccccc45)C(=O)N[C@H](C(N)=O)CSCCC6=O)CCOCCOCCOCCn4cc(CCC(=O)NCCCC[C@H]5NC(=O)[C@H](CCC(=O)O)NC(=O)[C@H](CCC(=O)O)NC(=O)[C@H](CC(C)(C)C)NC(=O)[C@@H](NC(C)=O)CSCCC(=O)N6CN7CN(C6)C(=O)CCSC[C@H](NC(=O)[C@H](Cc6ccc(O)cc6)NC(=O)[C@@H]6CCCN6C5=O)C(=O)N[C@@H](Cc5ccccc5)C(=O)N[C@@H](C)C(=O)N[C@@H](CC(=O)O)C(=O)N5CCC[C@H]5C(=O)N[C@@H](Cc5ccc(O)cc5)C(=O)N[C@@H](CCCC)C(=O)N[C@H](C(N)=O)CSCCC7=O)nn4)nn3)C(=O)N3CCC[C@H]3C(=O)N[C@@H](Cc3ccc(O)cc3)C(=O)N2)C(=O)CCSC[C@@H](C(N)=O)NC1=O", "target": "Nectin-4", "assay": "binding, SPR", "measurement": "Kd", "value": "5 nM"}
{"Compound": "Cc1cccc(C(=O)N2CCN(Cc3cccc(NC(=O)c4cccs4)c3)CC2)c1", "target": "PFF0160c E182D", "assay": "enzyme activity, inhibitor, absorbance", "measurement": "IC50", "value": "6610 nM"}
{"Compound": "O=S(=O)(O)c1nc2ccccc2[nH]1", "target": "racE (Bacillus subtilis, UniProt P94556)", "assay": "enzyme activity, inhibitor, absorbance", "measurement": "IC50", "value": "128000 nM"}
{"Compound": "CCCC[C@@H]1NC(=O)[C@H](Cc2ccc(O)cc2)NC(=O)[C@@H]2CCCN2C(=O)[C@H](CC(=O)O)NC(=O)[C@H](C)NC(=O)[C@H](Cc2ccccc2)NC(=O)[C@@H]2CSCCC(=O)N3CN(CN(C3)C(=O)CCSC[C@@H](C(N)=O)NC1=O)C(=O)CCSCCC(=O)N[C@@H](CC(C)(C)C)C(=O)N1CCC[C@H]1C(=O)N[C@@H](CCC(=O)O)C(=O)N[C@H](CCCCNC(=O)CCc1cn(CCOCCOCCOCCOCCOCCC(=O)N[C@H]3CSCCC(=O)N4CN5CN(C4)C(=O)CCSC[C@H](NC(=O)[C@@H](CC(=O)O)NC(=O)[C@H](Cc4cccc6ccccc46)NC(=O)[C@@H]4CCCN4C3=O)C(=O)N[C@@H](CCSC)C(=O)N[C@@H](CCCCNC(=N)N)C(=O)N[C@@H](CC(=O)O)C(=O)N[C@@H](Cc3c[nH]c4ccccc34)C(=O)N[C@@H](CO)C(=O)N[C@@H]([C@@H](C)O)C(=O)N3CCC[C@H]3C(=O)N3C[C@H](O)C[C@H]3C(=O)N[C@@H](Cc3c[nH]c4ccccc34)C(=O)N[C@H](C(N)=O)CSCCC5=O)nn1)C(=O)N1CCC[C@H]1C(=O)N[C@@H](Cc1ccc(O)cc1)C(=O)N2", "target": "Nectin-4", "assay": "binding, SPR", "measurement": "Kd", "value": "1.4 nM"}
